Experimental data reported in ChEMBL document CHEMBL5674869, “The Histone Methyltransferase Inhibitor A-366 Uncovers a Role for G9a/GLP in the Epigenetics of Leukemia” (PLoS One, 2015).
pEC50: −log10 of the molar value. The source made the active and inactive calls. The rule behind the calls is not given here.

Legend:
[1] = test system: HT-1080; experiment: Antiproliferative activity against human HT-1080 cells after 2 days by Cell-Titer-Glo assay; assay type: functional, cell-based; conditions: HT-1080, 48 h
How it was run: (§1)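 ATCC tumor lines were grown in their recommended media with 10% FBS and STR-authenticated. Cells were exposed to compound for the stated number of days. Viable cells were read by CellTiter-Glo endpoint. Inhibition was the ratio of treated to untreated wells, with cell-free wells set as 100% inhibition. The EC50 was taken from the dose response.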

[2] = target: T1, Histone-lysine N-methyltransferase EHMT2 (Homo sapiens) (UniProt Q96KQ7); experiment: Inhibition of G9a in human PC-3 cells assessed as effect on H4k20me1 levels at 0.3 to 3 uM after 72 hrs by Western blot analysis; assay type: cell-based; conditions: dose 0.3-3 µM
T1 sequence (whole entry): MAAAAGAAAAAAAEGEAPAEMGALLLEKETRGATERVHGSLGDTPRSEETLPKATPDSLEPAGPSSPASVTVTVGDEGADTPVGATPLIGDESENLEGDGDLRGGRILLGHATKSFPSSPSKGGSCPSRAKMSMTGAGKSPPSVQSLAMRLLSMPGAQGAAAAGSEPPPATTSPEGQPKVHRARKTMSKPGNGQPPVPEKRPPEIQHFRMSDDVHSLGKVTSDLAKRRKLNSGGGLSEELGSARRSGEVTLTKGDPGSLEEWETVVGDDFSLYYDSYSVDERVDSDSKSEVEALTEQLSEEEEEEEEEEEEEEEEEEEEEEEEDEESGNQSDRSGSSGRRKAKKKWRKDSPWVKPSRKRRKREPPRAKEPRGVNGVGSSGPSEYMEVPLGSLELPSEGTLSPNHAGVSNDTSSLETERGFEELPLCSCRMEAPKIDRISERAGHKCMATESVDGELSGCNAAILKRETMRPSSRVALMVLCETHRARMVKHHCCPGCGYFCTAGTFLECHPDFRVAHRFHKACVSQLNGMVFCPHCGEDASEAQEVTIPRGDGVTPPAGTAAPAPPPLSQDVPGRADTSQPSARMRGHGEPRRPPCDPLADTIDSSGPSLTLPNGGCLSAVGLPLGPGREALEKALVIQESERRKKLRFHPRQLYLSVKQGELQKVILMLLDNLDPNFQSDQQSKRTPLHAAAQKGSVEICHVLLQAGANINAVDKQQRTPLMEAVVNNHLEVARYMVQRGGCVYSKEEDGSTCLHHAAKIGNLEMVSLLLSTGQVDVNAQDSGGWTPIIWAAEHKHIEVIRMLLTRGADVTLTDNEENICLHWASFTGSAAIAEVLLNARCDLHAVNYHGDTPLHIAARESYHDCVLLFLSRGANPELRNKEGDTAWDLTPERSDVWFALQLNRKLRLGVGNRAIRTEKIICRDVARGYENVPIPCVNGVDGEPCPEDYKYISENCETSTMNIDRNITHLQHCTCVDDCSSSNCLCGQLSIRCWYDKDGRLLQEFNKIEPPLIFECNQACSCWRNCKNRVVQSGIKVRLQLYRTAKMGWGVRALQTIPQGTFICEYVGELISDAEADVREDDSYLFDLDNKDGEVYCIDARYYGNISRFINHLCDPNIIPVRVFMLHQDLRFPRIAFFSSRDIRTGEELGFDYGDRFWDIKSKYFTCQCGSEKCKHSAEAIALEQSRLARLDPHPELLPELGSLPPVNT
How it was run: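 PC-3 prostate cells incubated with DMSO, 0.3 or 3 μM compound for 72 h. Lysates probed by western blot with antibodies to H3K9me2, H3K4me2, H3K4me3, H3K9me3, H4K20me1, H4K20me3, H3K36me2 and H3K27me3.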

[3] = test system: HT-1080; experiment: Antiproliferative activity against human HT-1080 cells upto 10 uM after 2 days by Cell-Titer-Glo assay; assay type: functional, cell-based; conditions: time 2.0 day; how it was run: as §1
[4] = target: T1, Histone-lysine N-methyltransferase EHMT2 (Homo sapiens); experiment: Inhibition of G9a in human MV4-11 cells assessed as increase in cell differentiation marker CD11b for 14 days by flow cytometry; conditions: time 14.0 day
[5] = test system: Mus musculus; experiment: Decrease in H3K9me2 level in SCID/beige mouse tumor xenografted with human MV4-11 cells at 30 mg/kg/day via osmotic-mini pump for 14 days by alphaLisa assay; assay type: functional, organism-based; conditions: Neoplasm, time 14.0 day
How it was run: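 Female SCID-beige mice, 6–8 weeks old, received 5 x 10^6 MV4;11 cells in 50% Matrigel subcutaneously in the flank. At about 200 mm3, compound was given at 30 mg/kg/day by osmotic mini-pump in 98% PEG-400/2% Tween-80. In the PK/PD arm, tumors were harvested at the stated day and H3K9me2 was measured by AlphaLISA relative to vehicle.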

SMILES	pEC50 [1]	inhibition [2]	Activity [3]	inhibition [4]	inhibition [5]
COc1cc2c(NC3CCN(C(C)C)CC3)nc(C3CCCCC3)nc2cc1OCCCN1CCCC1	5.85	–	–	–	–
COc1cc2c(cc1OCCCN1CCCC1)N=C(N)C21CCC1	–	inactive	inactive	Active	Active
